The source of these data is ChEMBL document CHEMBL1136800 (J Med Chem, 2003).

SMILES strings stand for the structures.

For one assay, the target named is cGMP-specific 3',5'-cyclic phosphodiesterase (Bos taurus, UniProt Q28156). Nature of the assay: Inhibitory activity against bovine PDE5 (phosphodiesterase-5).
Settings: not given
On to `COc1ccc([C@H]2c3[nH]c4ccccc4c3C[C@@H]3C(=O)N(C4CCCCC4)C(=O)N23)cc1`, for which inhibition was half-maximal at 3 nM (IC50).
On the same count and under the same terms, the result for `CCCCN1C(=O)[C@H]2Cc3c([nH]c4ccccc34)[C@@H](c3cccnc3)N2C1=O` reads 90 nM.
The same measure, in the same setting: for `COc1ccc([C@H]2c3[nH]c4ccccc4c3C[C@@H]3C(=O)N(CCN(C)C)C(=O)N23)cc1` the value was 30 nM.
For the molecule `COc1ccc([C@H]2c3[nH]c4ccccc4c3C[C@@H]3C(=O)N(Cc4ccccc4)C(=O)N23)cc1`, half-maximal inhibition (IC50) was put at 18 nM.
On the same count and under the same terms, for `CCOC(=O)c1cc2c(cn1)[nH]c1ccccc12` the value was 800 nM.
Still for that read-out and setting: the result for `CCCCN1C(=O)[C@H]2Cc3c([nH]c4ccccc34)[C@@H](c3ccoc3)N2C1=O` reads 100 nM; that for `CCCCN1C(=O)[C@H]2Cc3c([nH]c4ccccc34)[C@H](c3ccc(Cl)cc3)N2C1=O`, 20 nM; that for `CCN1C(=O)[C@H]2Cc3c([nH]c4ccccc34)[C@@H](c3ccc(OC)cc3)N2C1=O`, 10 nM.
In the case of `CCCCN1C(=O)[C@H]2Cc3c([nH]c4ccccc34)[C@H](c3ccc(C#N)cc3)N2C1=O`, half-maximal inhibition (IC50) was put at 300 nM.
In the case of `COc1ccc([C@@H]2c3[nH]c4ccccc4c3C[C@@H]3C(=O)N(C4CCCCC4)C(=O)N23)cc1`, the half-inhibitory concentration (IC50) (commonly the midpoint of a concentration-inhibition curve) stood at 7 nM.
Same read-out and setting: for `COc1ccc([C@H]2c3[nH]c4ccccc4c3C[C@@H]3C(=O)N(CCc4ccccn4)C(=O)N23)cc1` the value was 6 nM.
The same measure, in the same setting: for `CCCCN1C(=O)[C@H]2Cc3c([nH]c4ccccc34)[C@@H](c3ccc(Cl)cc3)N2C1=O` the value was 50 nM; for `CCN1C(=O)[C@H]2Cc3c([nH]c4ccccc34)[C@H](c3ccc(OC)cc3)N2C1=O`, 7 nM.
Still for that read-out and setting: the result for `COc1ccc([C@H]2c3[nH]c4ccccc4c3C[C@@H]3C(=O)N(CCN4CCCC4)C(=O)N23)cc1` reads 100 nM; that for `CCCCN1C(=O)[C@H]2Cc3c([nH]c4ccccc34)[C@@H](c3ccccc3)N2C1=O`, 60 nM.
Molecule `CCCCN1C(=O)[C@H]2Cc3c([nH]c4ccccc34)[C@@H](c3cccc(Cl)c3)N2C1=O` gave an IC50 of 50 nM.
Still for that read-out and setting: for `CCCCN1C(=O)[C@H]2Cc3c([nH]c4ccccc34)[C@@H](c3ccc(C#N)cc3)N2C1=O` the value was 900 nM; for `COc1ccc([C@H]2c3[nH]c4ccccc4c3C[C@@H]3C(=O)NC(=O)N23)cc1`, 20 nM; for `CCCCN1C(=O)[C@H]2Cc3c([nH]c4ccccc34)[C@@H](c3ccncc3)N2C1=O`, 300 nM.
As for `CCCCN1C(=O)[C@H]2Cc3c([nH]c4ccccc34)[C@H](c3ccccc3)N2C1=O`, the IC50 came out at 20 nM.
Regarding `CCCCN1C(=O)[C@H]2Cc3c([nH]c4ccccc34)[C@@H](c3ccsc3)N2C1=O`, half-maximal inhibition (IC50) was put at 30 nM.
For the molecule `COc1ccc([C@@H]2c3[nH]c4ccccc4c3C[C@@H]3C(=O)N(Cc4ccccc4)C(=O)N23)cc1`, the IC50 amounted to 4 nM.
Still for that read-out and setting: the result for `CCCCN1C(=O)[C@H]2Cc3c(n(C)c4ccccc34)[C@@H](c3ccc(OC)cc3)N2C1=O` reads more than 10000 nM.
With `CCCCN1C(=O)[C@H]2Cc3c([nH]c4ccccc34)[C@H](c3cccc(Cl)c3)N2C1=O`, the IC50 turned out to be 50 nM.
Still for that read-out and setting: the result for `CCCCN1C(=O)[C@H]2Cc3c([nH]c4ccccc34)[C@H](c3ccccc3OC)N2C1=O` reads 1000 nM; that for `COc1ccc([C@H]2c3[nH]c4ccccc4c3C[C@@H]3C(=O)N(Cc4cccnc4)C(=O)N23)cc1`, 20 nM; that for `COc1ccc([C@@H]2c3[nH]c4ccccc4c3C[C@@H]3C(=O)N(C)C(=O)N23)cc1`, 10 nM.

The next assay deals with cGMP-dependent 3',5'-cyclic phosphodiesterase (Homo sapiens, UniProt O00408). Nature of the assay: Inhibition of human recombinant PDE2 (phosphodiesterase 2).
Sequence of cGMP-dependent 3',5'-cyclic phosphodiesterase (O00408 whole entry): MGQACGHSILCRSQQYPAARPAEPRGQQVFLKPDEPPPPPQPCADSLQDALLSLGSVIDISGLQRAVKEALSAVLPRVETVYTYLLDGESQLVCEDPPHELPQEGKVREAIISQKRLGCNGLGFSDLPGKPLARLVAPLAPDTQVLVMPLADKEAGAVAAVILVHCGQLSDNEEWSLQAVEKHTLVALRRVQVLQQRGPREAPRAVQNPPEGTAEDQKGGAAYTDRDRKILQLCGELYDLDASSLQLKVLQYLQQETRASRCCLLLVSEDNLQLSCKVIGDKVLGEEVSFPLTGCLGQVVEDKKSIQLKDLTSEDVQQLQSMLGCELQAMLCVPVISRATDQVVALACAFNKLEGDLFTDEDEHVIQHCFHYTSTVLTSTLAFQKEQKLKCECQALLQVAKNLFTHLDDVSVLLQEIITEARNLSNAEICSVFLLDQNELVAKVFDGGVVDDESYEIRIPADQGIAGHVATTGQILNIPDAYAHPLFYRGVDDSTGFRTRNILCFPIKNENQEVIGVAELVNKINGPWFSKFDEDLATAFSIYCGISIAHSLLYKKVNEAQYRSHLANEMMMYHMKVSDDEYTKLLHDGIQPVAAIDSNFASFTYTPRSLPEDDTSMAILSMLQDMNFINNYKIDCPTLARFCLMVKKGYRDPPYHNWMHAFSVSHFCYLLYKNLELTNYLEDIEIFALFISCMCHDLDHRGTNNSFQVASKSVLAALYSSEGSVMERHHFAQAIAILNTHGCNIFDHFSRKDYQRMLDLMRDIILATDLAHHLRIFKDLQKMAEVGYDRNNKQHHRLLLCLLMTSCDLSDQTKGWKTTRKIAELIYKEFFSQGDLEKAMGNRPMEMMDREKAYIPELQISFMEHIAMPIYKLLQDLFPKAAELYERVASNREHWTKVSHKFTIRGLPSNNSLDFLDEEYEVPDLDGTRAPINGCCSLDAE
Settings: not given
The method in brief: (§1)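 Incubated 30 min at 30 °C under initial-velocity conditions (≤10-15% hydrolysis). Product separated on QAE Sephadex and counted by scintillation; final DMSO 2%.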
For the molecule `CCCCN1C(=O)[C@H]2Cc3c([nH]c4ccccc34)[C@H](c3ccc(OC)cc3)N2C1=O`, the IC50 was more than 10000 nM.
Same read-out and setting: the result for `CCCCN1C(=O)[C@H]2Cc3c([nH]c4ccccc34)[C@@H](c3ccc(OC)cc3)N2C1=O` reads more than 10000 nM; that for `COc1ccc([C@@H]2c3[nH]c4ccccc4c3C[C@@H]3C(=O)N(C4CCCCC4)C(=O)N23)cc1`, more than 10000 nM.
Still for that read-out and setting: for `COc1ccc([C@@H]2c3[nH]c4ccccc4c3C[C@@H]3C(=O)N(Cc4ccccc4)C(=O)N23)cc1` the value was more than 10000 nM.

The target of a further assay is Phosphodiesterase 3B (Bos taurus, UniProt E1BN64). Nature of the assay: Inhibition of bovine aorta PDE3 (phosphodiesterase 3).
Sequence of Phosphodiesterase 3B (E1BN64 whole entry): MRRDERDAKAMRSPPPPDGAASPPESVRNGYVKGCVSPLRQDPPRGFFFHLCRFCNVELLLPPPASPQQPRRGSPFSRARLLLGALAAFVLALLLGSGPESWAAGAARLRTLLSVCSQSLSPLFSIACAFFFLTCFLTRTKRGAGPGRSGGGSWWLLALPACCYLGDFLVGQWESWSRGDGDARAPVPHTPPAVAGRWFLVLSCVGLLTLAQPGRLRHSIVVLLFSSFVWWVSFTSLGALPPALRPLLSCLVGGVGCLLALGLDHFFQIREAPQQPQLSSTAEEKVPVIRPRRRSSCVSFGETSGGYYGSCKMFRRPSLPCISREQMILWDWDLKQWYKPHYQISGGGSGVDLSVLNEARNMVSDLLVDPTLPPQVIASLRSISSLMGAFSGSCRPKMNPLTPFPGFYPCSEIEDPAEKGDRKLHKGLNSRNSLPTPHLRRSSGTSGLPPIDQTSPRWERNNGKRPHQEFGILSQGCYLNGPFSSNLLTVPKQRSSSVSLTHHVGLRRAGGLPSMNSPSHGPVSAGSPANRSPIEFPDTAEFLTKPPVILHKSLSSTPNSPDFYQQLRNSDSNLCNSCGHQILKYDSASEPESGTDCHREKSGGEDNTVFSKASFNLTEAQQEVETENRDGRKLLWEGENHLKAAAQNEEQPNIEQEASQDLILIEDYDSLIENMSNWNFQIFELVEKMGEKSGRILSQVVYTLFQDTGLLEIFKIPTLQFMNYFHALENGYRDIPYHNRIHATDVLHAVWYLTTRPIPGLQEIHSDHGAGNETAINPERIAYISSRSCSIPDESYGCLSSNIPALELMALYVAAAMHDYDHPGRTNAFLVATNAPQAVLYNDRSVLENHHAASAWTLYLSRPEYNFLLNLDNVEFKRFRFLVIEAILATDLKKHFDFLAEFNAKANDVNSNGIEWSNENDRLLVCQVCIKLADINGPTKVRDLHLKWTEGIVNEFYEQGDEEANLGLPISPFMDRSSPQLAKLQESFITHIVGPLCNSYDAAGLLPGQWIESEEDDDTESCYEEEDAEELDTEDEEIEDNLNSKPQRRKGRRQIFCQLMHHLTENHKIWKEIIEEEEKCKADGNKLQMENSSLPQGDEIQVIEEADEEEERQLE
Settings: not given
The method in brief:
as §1
Regarding `CCCOc1ccccc1-c1nc2[nH]nnc2c(=O)[nH]1` [ZAPRINAST], the IC50 is more than 10000 nM.
For the molecule `CCCCN1C(=O)[C@H]2Cc3c([nH]c4ccccc34)[C@H](c3ccc(OC)cc3)N2C1=O`, the IC50 was more than 10000 nM.
`CCCCN1C(=O)[C@H]2Cc3c([nH]c4ccccc34)[C@@H](c3ccc(OC)cc3)N2C1=O` gave an IC50 of more than 10000 nM.
`COc1ccc([C@@H]2c3[nH]c4ccccc4c3C[C@@H]3C(=O)N(C4CCCCC4)C(=O)N23)cc1` gave a 50% inhibitory concentration (IC50) of more than 10000 nM.
`CCCCN1C(=O)[C@H]2Cc3c([nH]c4ccccc34)[C@@H](c3ccncc3)N2C1=O` gave an IC50 of more than 10000 nM.
On the same count and under the same terms, the result for `COc1ccc([C@@H]2c3[nH]c4ccccc4c3C[C@@H]3C(=O)N(Cc4ccccc4)C(=O)N23)cc1` reads more than 10000 nM.

The target of another assay is Phosphodiesterase 1 (Bos taurus, UniProt Q01061+P14100). Put plainly: Inhibition of bovine aorta PDE1 (phosphodiesterase 1).
Settings: not given
Format: protein assay. The method, boiled down:
as §1
The molecule `CCCOc1ccccc1-c1nc2[nH]nnc2c(=O)[nH]1` [ZAPRINAST] displayed an IC50 of 2600 nM.
Still for that read-out and setting: for `CCCCN1C(=O)[C@H]2Cc3c([nH]c4ccccc34)[C@H](c3ccc(OC)cc3)N2C1=O` the value was more than 10000 nM.
The same measure, in the same setting: the result for `CCCCN1C(=O)[C@H]2Cc3c([nH]c4ccccc34)[C@@H](c3ccc(OC)cc3)N2C1=O` reads more than 10000 nM; that for `COc1ccc([C@@H]2c3[nH]c4ccccc4c3C[C@@H]3C(=O)N(C4CCCCC4)C(=O)N23)cc1`, more than 10000 nM.
Regarding `CCCCN1C(=O)[C@H]2Cc3c([nH]c4ccccc34)[C@@H](c3ccncc3)N2C1=O`, the IC50 amounted to 2000 nM.
On the same count and under the same terms, for `COc1ccc([C@@H]2c3[nH]c4ccccc4c3C[C@@H]3C(=O)N(Cc4ccccc4)C(=O)N23)cc1` the value was more than 10000 nM.

A further assay deals with Phosphodiesterase 4 (Homo sapiens, UniProt P27815+Q08499+Q07343+Q08493). Nature of the assay: Inhibition of human recombinant PDE4 (phosphodiesterase 4). It counts as protein assay.
Settings: not given
The method, boiled down: as §1
As to `CCCCN1C(=O)[C@H]2Cc3c([nH]c4ccccc34)[C@H](c3ccc(OC)cc3)N2C1=O`, the half-maximal inhibitory concentration (IC50) is more than 10000 nM.
Turning to `CCCCN1C(=O)[C@H]2Cc3c([nH]c4ccccc34)[C@@H](c3ccc(OC)cc3)N2C1=O`, the IC50 was more than 10000 nM.
The same measure, in the same setting: the result for `COc1ccc([C@@H]2c3[nH]c4ccccc4c3C[C@@H]3C(=O)N(C4CCCCC4)C(=O)N23)cc1` reads more than 10000 nM; that for `CCCCN1C(=O)[C@H]2Cc3c([nH]c4ccccc34)[C@@H](c3ccncc3)N2C1=O`, more than 10000 nM.
On the same count and under the same terms, the result for `COc1ccc([C@@H]2c3[nH]c4ccccc4c3C[C@@H]3C(=O)N(Cc4ccccc4)C(=O)N23)cc1` reads more than 10000 nM.

Test system in a further assay: not listed separately
Put plainly: Increase in intracellular cGMP concentration in atrial natriuretic factor treated rat aortic smooth muscle cells. Format: functional, tissue-based. The conditions noted are these: Aorta. The method, boiled down:
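Primary rat aortic smooth muscle cells grown in DMEM with 10% FCS and used at confluence (3-5 days). Compound in PBS for 30 min at 37 °C, then ANF 0.1 µM for 10 min at 37 °C. Intracellular cGMP extracted with 65% ethanol and measured by scintillation proximity immunoassay, in triplicate wells; DMSO ≤0.1%. EC50 is the concentration giving half the maximal cGMP increase seen at saturating compound.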
As to `COc1ccc([C@H]2c3[nH]c4ccccc4c3C[C@@H]3C(=O)N(C4CCCCC4)C(=O)N23)cc1`, it took 100 nM to reach a half-maximal effect (EC50).
The same measure, in the same setting: the result for `CCCCN1C(=O)[C@H]2Cc3c([nH]c4ccccc34)[C@H](c3ccc(OC)cc3)N2C1=O` reads 1000 nM.
Regarding `COc1ccc([C@H]2c3[nH]c4ccccc4c3C[C@@H]3C(=O)N(CCN(C)C)C(=O)N23)cc1`, the response was half-maximal at 3500 nM (EC50). This EC50 is about 3.5-fold higher than that of the molecule before.
As to `COc1ccc([C@H]2c3[nH]c4ccccc4c3C[C@@H]3C(=O)N(Cc4ccccc4)C(=O)N23)cc1`, the EC50 (in general, the concentration at which the effect is half-maximal) was more than 10000 nM.
For the molecule `CCCCN1C(=O)[C@H]2Cc3c([nH]c4ccccc34)[C@H](c3ccc(Cl)cc3)N2C1=O`, the EC50 turned out to be 1500 nM.
On to `CCCCN1C(=O)[C@H]2Cc3c([nH]c4ccccc34)[C@@H](c3ccc(OC)cc3)N2C1=O`, for which the midpoint of the response, the EC50, lay at 700 nM.
Same read-out and setting: the result for `CCN1C(=O)[C@H]2Cc3c([nH]c4ccccc34)[C@@H](c3ccc(OC)cc3)N2C1=O` reads 400 nM.
In turn, `COc1ccc([C@@H]2c3[nH]c4ccccc4c3C[C@@H]3C(=O)N(C4CCCCC4)C(=O)N23)cc1` returned a 50% effective concentration (EC50) of 300 nM.
Still for that read-out and setting: for `COc1ccc([C@H]2c3[nH]c4ccccc4c3C[C@@H]3C(=O)N(CCc4ccccn4)C(=O)N23)cc1` the value was 1500 nM.
Same read-out and setting: for `CCCCN1C(=O)[C@H]2Cc3c([nH]c4ccccc34)[C@@H](c3ccc(Cl)cc3)N2C1=O` the value was more than 10000 nM; for `CCN1C(=O)[C@H]2Cc3c([nH]c4ccccc34)[C@H](c3ccc(OC)cc3)N2C1=O`, 1500 nM; for `COc1ccc([C@H]2c3[nH]c4ccccc4c3C[C@@H]3C(=O)N(CCN4CCCC4)C(=O)N23)cc1`, 10000 nM.
Consider `CCCCN1C(=O)[C@H]2Cc3c([nH]c4ccccc34)[C@@H](c3ccccc3)N2C1=O`, for which the EC50 came out at 5000 nM. Against the preceding molecule, the EC50 is about 2-fold lower.
On the same count and under the same terms, for `CCCCN1C(=O)[C@H]2Cc3c([nH]c4ccccc34)[C@@H](c3cccc(Cl)c3)N2C1=O` the value was 4000 nM; for `COc1ccc([C@H]2c3[nH]c4ccccc4c3C[C@@H]3C(=O)NC(=O)N23)cc1`, 3000 nM; for `CCCCN1C(=O)[C@H]2Cc3c([nH]c4ccccc34)[C@H](c3ccccc3)N2C1=O`, 2000 nM.
Same read-out and setting: the result for `COc1ccc([C@@H]2c3[nH]c4ccccc4c3C[C@@H]3C(=O)N(Cc4ccccc4)C(=O)N23)cc1` reads 150 nM; that for `CCCCN1C(=O)[C@H]2Cc3c([nH]c4ccccc34)[C@H](c3cccc(Cl)c3)N2C1=O`, more than 10000 nM; that for `COc1ccc([C@H]2c3[nH]c4ccccc4c3C[C@@H]3C(=O)N(Cc4cccnc4)C(=O)N23)cc1`, 5500 nM.
On the same count and under the same terms, for `COc1ccc([C@@H]2c3[nH]c4ccccc4c3C[C@@H]3C(=O)N(C)C(=O)N23)cc1` the value was 1000 nM.
